Active and inactive are the calls of the source. No cut-off for these calls is given here.
Experiments:
Rattus norvegicus [1] = assay: Hypoglycemic activity in 48-hrs fasted rat assessed as decrease in blood glucose level at 300 mg/kg, po measured up to 4 hrs after drug administration; format: functional, organism-based; parameters: dose 300 mg/kg
Procedure, shortened: (§1)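 Male rats of about 200 g were fasted 48 h. A zero-time tail-vein blood sample was taken on the morning of the test, then compound was given ip as a suspension in 0.9% saline or orally as a suspension in 0.5% tragacanth. Vehicle-only rats served as controls. Tail-vein blood was sampled at 1, 2 and 4 h for glucose.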

Rattus norvegicus [2] = assay: Hypoglycemic activity in 48-hrs fasted rat assessed as decrease in blood glucose level at 300 mg/kg, ip measured up to 4 hrs after drug administration; format: functional, organism-based; parameters: dose 300 mg/kg; procedure, shortened: as §1
Rattus norvegicus [3] = assay: Hypoglycemic activity in 48-hrs fasted rat assessed as decrease in blood glucose level at 200 mg/kg, po after 4 hrs; format: functional; procedure, shortened: as §1
Rattus norvegicus [4] = assay: Hypoglycemic activity in 48-hrs fasted rat assessed as decrease in blood glucose level at 200 mg/kg, po after 2 hrs; format: functional; procedure, shortened: as §1
Rattus norvegicus [5] = assay: Hypoglycemic activity in 48-hrs fasted rat assessed as decrease in blood glucose level at 200 mg/kg, po after 1 hr; format: functional; procedure, shortened: as §1
Rattus norvegicus [6] = assay: Hypoglycemic activity in 48-hrs fasted rat assessed as decrease in blood glucose level at 200 mg/kg, ip after 2 hrs; format: functional; conditions: route intraperitoneal; procedure, shortened: as §1
Rattus norvegicus [7] = assay: Toxicity in 48-hrs fasted rat assessed as mortality at 200 mg/kg, ip after 4 hrs; format: organism-based; parameters: dose 200 mg/kg, route intraperitoneal; conditions: in vivo
Procedure, shortened: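 Male rats, about 200 g, fasted 48 h before dosing. Given ip as a suspension in 0.9% saline; vehicle-only group run as controls. Tail-vein blood taken at time zero and at 1, 2 and 4 h after dosing.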

Rattus norvegicus [8] = assay: Hypoglycemic activity in 48-hrs fasted rat assessed as decrease in blood glucose level at 200 mg/kg, ip after 1 hr; format: functional; conditions: route intraperitoneal; procedure, shortened: as §1

SMILES	Activity (Rattus norvegicus [1])	Activity (Rattus norvegicus [2])	other results
O=C(O)c1ncc(S)cc1S	inactive	inactive	–
O=C(O)c1nc(C(=O)O)c(S)cc1S	inactive	inactive	–
O=C(O)c1nc2ccccc2cc1S	inactive	inactive	–
CCCCNC(=O)NS(=O)(=O)c1ccc(C)cc1 [TOLBUTAMIDE]	–	–	inhibition in vivo at 200 mg/kg (Rattus norvegicus [3]): 48%; inhibition in vivo at 200 mg/kg (Rattus norvegicus [4]): 47%; inhibition in vivo at 200 mg/kg (Rattus norvegicus [5]): 28%
CS(=O)(=O)c1cccnc1C(=O)O	inactive	inactive	–
O=C(O)c1ccc(S)c(C(=O)O)n1	inactive	inactive	–
C[S+]([O-])c1cccnc1C(=O)O (centres undefined)	inactive	inactive	–
CCOC(=O)c1ncsc1S	inactive	inactive	–
O=C(O)c1[nH]c2ccccc2c1S	–	–	inhibition in vivo at 200 mg/kg (Rattus norvegicus [6]): 51%; Activity (Rattus norvegicus [7]): Toxic; inhibition in vivo at 200 mg/kg (Rattus norvegicus [8]): 45%
O=C(O)c1ncc2ccccc2c1S	inactive	inactive	–
O=C(O)c1nccnc1S	inactive	inactive	–
